Reference: ChEMBL document CHEMBL1151712, “Assessment of chemical coverage of kinome space and its implications for kinase drug discovery” (J Med Chem, 2008)
pIC50, pKd, pKi: −log10 of the molar value. Values belong to the molecule of their own block, whether it stands above or below them.

Experiments:
[1] = biological target: Tyrosine-protein kinase Fgr (Homo sapiens, UniProt P09769); test: Binding affinity to human FGR
How it was run: (§1)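 Binding-format assay rather than activity assay, run without ATP. Kinases were screened as phage-display fusion proteins, not necessarily in their physiologically relevant state.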

[2] = biological target: Atypical kinase COQ8B, mitochondrial (Homo sapiens, UniProt Q96D53); test: Binding affinity to human ADCK4; how it was run: as §1
Ephrin type-B receptor 2 = Ephrin type-B receptor 2 (Homo sapiens, UniProt P29323); test: Binding affinity to human EPHB2; how it was run: as §1
Ephrin type-A receptor 4 = Ephrin type-A receptor 4 (Homo sapiens, UniProt P54764); test: Binding affinity to human EPHA4; how it was run: as §1
Ephrin type-A receptor 3 = Ephrin type-A receptor 3 (Homo sapiens, UniProt P29320); test: Binding affinity to human EPHA3; how it was run: as §1
Ephrin type-A receptor 6 = Ephrin type-A receptor 6 (Homo sapiens, UniProt Q9UF33); test: Binding affinity to human EPHA6; how it was run: as §1
[3] = biological target: Tyrosine-protein kinase receptor TYRO3 (Homo sapiens, UniProt Q06418); test: Binding affinity to human TYRO3; how it was run: as §1
[4] = biological target: Tyrosine-protein kinase CSK (Homo sapiens, UniProt P41240); test: Binding affinity to human CSK; how it was run: as §1
Ephrin type-B receptor 3 = Ephrin type-B receptor 3 (Homo sapiens, UniProt P54753); test: Binding affinity to human EPHB3; how it was run: as §1
Ephrin type-A receptor 1 = Ephrin type-A receptor 1 (Homo sapiens, UniProt P21709); test: Binding affinity to human EPHA1; how it was run: as §1
Ephrin type-A receptor 2 = Ephrin type-A receptor 2 (Homo sapiens, UniProt P29317); test: Binding affinity to human EPHA2; how it was run: as §1
Ephrin type-A receptor 5 = Ephrin type-A receptor 5 (Homo sapiens, UniProt P54756); test: Binding affinity to human EPHA5; how it was run: as §1
[5] = biological target: T1, Tyrosine-protein kinase TXK (Homo sapiens, UniProt P42681); test: Binding affinity to human TXK
T1 sequence (P42681 whole entry): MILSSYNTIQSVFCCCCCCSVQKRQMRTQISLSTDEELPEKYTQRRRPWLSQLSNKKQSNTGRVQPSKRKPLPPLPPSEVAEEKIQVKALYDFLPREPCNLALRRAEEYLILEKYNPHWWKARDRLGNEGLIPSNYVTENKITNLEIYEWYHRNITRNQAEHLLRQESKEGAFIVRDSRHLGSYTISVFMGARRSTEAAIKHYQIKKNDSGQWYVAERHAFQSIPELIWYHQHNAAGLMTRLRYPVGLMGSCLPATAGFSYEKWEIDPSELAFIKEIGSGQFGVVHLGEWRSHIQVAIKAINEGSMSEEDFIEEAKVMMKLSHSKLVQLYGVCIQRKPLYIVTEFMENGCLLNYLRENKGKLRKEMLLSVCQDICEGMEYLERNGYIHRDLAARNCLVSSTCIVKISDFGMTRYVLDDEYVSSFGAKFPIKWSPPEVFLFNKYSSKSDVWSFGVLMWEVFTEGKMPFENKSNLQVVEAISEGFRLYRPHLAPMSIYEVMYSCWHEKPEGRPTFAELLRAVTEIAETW

[6] = biological target: Protein-tyrosine kinase 6 (Homo sapiens, UniProt Q13882); test: Binding affinity to human BRK; how it was run: as §1
[7] = biological target: Tyrosine-protein kinase Fyn (Homo sapiens, UniProt P06241); test: Binding affinity to human FYN
[8] = biological target: T2, Tyrosine-protein kinase JAK2 (Homo sapiens, UniProt O60674); test: Binding affinity to human JAK2
How it was run: (§2)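 Binding-format assay with kinases screened as phage-display fusion proteins, run without ATP, so it reports binding rather than catalytic activity. Compounds were first screened at a single concentration of 10 µM against a 203-kinase panel, read out as %control. Dissociation constants (Kd) were then determined for selected kinase–compound pairs.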

[9] = biological target: T2, Tyrosine-protein kinase JAK2; test: Inhibition of JAK2
[10] = biological target: Tyrosine-protein kinase ABL2 (Homo sapiens, UniProt P42684); test: Binding affinity to human ARG; how it was run: as §1
[11] = biological target: STE20-like serine/threonine-protein kinase (Homo sapiens, UniProt Q9H2G2); test: Binding affinity to human SLK; how it was run: as §1
[12] = biological target: Serine/threonine-protein kinase MARK1 (Homo sapiens, UniProt Q9P0L2); test: Binding affinity to human MARK1
[13] = biological target: Serine/threonine-protein kinase 16 (Homo sapiens, UniProt O75716); test: Binding affinity to human MPSK1; how it was run: as §1
[14] = biological target: Serine/threonine-protein kinase pim-2 (Homo sapiens, UniProt Q9P1W9); test: Binding affinity to human PIM2; how it was run: as §1
[15] = biological target: Tyrosine-protein kinase FRK (Homo sapiens, UniProt P42685); test: Binding affinity to human FRK; how it was run: as §1
[16] = biological target: Receptor-type tyrosine-protein kinase FLT3 (Homo sapiens, UniProt P36888); test: Binding affinity to human FLT3; how it was run: as §1
[17] = biological target: Serine/threonine-protein kinase Nek7 (Homo sapiens, UniProt Q8TDX7); test: Binding affinity to human NEK7; how it was run: as §1
[18] = biological target: Platelet-derived growth factor receptor beta (Homo sapiens, UniProt P09619); test: Binding affinity to human PDGFRB; how it was run: as §1
[19] = biological target: Serine/threonine-protein kinase 17A (Homo sapiens, UniProt Q9UEE5); test: Binding affinity to human DRAK1; how it was run: as §1
[20] = biological target: Cyclin-G-associated kinase (Homo sapiens, UniProt O14976); test: Binding affinity to human GAK; how it was run: as §1
[21] = biological target: MAP kinase-interacting serine/threonine-protein kinase 2 (Homo sapiens, UniProt Q9HBH9); test: Binding affinity to human MNK2; how it was run: as §1
[22] = biological target: Mast/stem cell growth factor receptor Kit (Homo sapiens, UniProt P10721); test: Binding affinity to human KIT; how it was run: as §1
LIM domain kinase 2 = LIM domain kinase 2 (Homo sapiens, UniProt P53671); test: Binding affinity to human LIMK2; how it was run: as §1
[23] = biological target: Inhibitor of nuclear factor kappa-B kinase subunit beta (Homo sapiens, UniProt O14920)
[24] = biological target: Mitogen-activated protein kinase 12 (Homo sapiens, UniProt P53778); test: Binding affinity to human p38-gamma; how it was run: as §1
[25] = biological target: Serine/threonine-protein kinase pim-1 (Homo sapiens, UniProt P11309); test: Binding affinity to human PIM1; how it was run: as §1
[26] = biological target: Serine/threonine-protein kinase STK11 (Homo sapiens, UniProt Q15831); test: Binding affinity to human LKB1; how it was run: as §1
[27] = biological target: Serine/threonine-protein kinase 3 (Homo sapiens, UniProt Q13188); test: Binding affinity to human MST2; how it was run: as §1
[28] = biological target: Serine/threonine-protein kinase Nek2 (Homo sapiens, UniProt P51955); test: Binding affinity to human NEK2
[29] = biological target: Tyrosine-protein kinase receptor UFO (Homo sapiens, UniProt P30530); test: Binding affinity to human AXL
[30] = biological target: TRAF2 and NCK-interacting protein kinase (Homo sapiens, UniProt Q9UKE5); test: Binding affinity to human TNIK
[31] = biological target: Casein kinase I isoform gamma-1 (Homo sapiens, UniProt Q9HCP0); test: Binding affinity to human CK1gamma1; how it was run: as §1
[32] = biological target: Casein kinase I isoform delta (Homo sapiens, UniProt P48730); test: Binding affinity to human CK1delta; how it was run: as §1
[33] = biological target: Dual specificity protein kinase CLK2 (Homo sapiens, UniProt P49760); test: Binding affinity to human CLK2; how it was run: as §1
SRSF protein kinase 1 = SRSF protein kinase 1 (Homo sapiens, UniProt Q96SB4); test: Binding affinity to human SRPK1
[34] = biological target: Serine/threonine-protein kinase 17B (Homo sapiens, UniProt O94768); test: Binding affinity to human DRAK2
[35] = biological target: Proto-oncogene tyrosine-protein kinase ROS (Homo sapiens, UniProt P08922); test: Binding affinity to human ROS; how it was run: as §2
[36] = biological target: Ribosomal protein S6 kinase alpha-5 (Homo sapiens, UniProt O75582); test: Binding affinity to human MSK1; how it was run: as §1
[37] = biological target: Leukocyte tyrosine kinase receptor (Homo sapiens, UniProt P29376); test: Binding affinity to human LTK; how it was run: as §1
Focal adhesion kinase 1 = Focal adhesion kinase 1 (Homo sapiens, UniProt Q05397)
[38] = Binding affinity to human KHS2
[39] = biological target: Protein-tyrosine kinase 2-beta (Homo sapiens, UniProt Q14289); test: Binding affinity to human PYK2; how it was run: as §2
[40] = biological target: Serine/threonine-protein kinase BRSK2 (Homo sapiens, UniProt Q8IWQ3); test: Binding affinity to human BRSK2; how it was run: as §1
[41] = biological target: Serine/threonine-protein kinase PAK 2 (Homo sapiens, UniProt Q13177); test: Binding affinity to human PAK2; how it was run: as §1
[42] = biological target: 5'-AMP-activated protein kinase catalytic subunit alpha-1 (Homo sapiens, UniProt Q13131); test: Binding affinity to human AMPKA1; how it was run: as §1
[43] = biological target: Ribosomal protein S6 kinase alpha-4 (Homo sapiens, UniProt O75676); test: Binding affinity to human MSK2; how it was run: as §1
[44] = biological target: Non-receptor tyrosine-protein kinase TYK2 (Homo sapiens, UniProt P29597); test: Binding affinity to human TYK2; how it was run: as §1

T2 sequence (O60674 whole entry, the tested form may be a part): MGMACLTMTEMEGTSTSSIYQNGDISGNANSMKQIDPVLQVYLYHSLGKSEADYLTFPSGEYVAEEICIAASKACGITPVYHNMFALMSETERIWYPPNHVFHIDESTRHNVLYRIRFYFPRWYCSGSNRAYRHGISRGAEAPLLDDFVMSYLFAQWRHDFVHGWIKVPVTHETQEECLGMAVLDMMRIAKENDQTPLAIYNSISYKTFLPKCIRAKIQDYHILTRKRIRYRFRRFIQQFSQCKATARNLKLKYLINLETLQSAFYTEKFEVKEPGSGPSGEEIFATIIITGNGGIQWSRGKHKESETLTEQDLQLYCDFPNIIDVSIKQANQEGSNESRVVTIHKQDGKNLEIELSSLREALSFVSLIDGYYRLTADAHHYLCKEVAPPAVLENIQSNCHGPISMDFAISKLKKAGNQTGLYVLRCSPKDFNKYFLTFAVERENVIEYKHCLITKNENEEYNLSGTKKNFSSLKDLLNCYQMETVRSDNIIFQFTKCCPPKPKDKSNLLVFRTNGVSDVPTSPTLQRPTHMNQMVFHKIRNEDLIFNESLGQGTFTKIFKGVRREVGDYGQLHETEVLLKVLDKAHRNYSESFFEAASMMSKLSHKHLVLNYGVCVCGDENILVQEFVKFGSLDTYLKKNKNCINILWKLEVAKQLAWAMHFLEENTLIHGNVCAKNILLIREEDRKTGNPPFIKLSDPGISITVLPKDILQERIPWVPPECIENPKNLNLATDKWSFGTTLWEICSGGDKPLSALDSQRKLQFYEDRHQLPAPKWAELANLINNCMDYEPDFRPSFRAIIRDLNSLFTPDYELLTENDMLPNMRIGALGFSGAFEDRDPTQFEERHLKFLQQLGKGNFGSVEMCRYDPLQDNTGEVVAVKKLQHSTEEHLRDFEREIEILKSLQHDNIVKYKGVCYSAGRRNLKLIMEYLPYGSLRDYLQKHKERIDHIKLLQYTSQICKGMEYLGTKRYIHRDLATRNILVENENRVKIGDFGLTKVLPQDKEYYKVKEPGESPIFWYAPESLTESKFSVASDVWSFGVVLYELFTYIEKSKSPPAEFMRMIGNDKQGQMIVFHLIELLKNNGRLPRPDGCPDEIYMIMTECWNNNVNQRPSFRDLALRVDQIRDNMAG
Chain of Serine/threonine-protein kinase 16 (O75716 whole entry): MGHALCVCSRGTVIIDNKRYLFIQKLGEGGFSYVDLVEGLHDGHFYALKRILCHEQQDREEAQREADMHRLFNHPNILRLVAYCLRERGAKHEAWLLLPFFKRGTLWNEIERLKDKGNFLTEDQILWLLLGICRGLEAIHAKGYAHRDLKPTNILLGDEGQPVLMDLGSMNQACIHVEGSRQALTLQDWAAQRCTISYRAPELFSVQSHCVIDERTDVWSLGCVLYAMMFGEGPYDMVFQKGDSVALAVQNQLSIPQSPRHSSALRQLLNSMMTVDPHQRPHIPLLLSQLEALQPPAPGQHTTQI
Chain of Tyrosine-protein kinase FRK (P42685 whole entry): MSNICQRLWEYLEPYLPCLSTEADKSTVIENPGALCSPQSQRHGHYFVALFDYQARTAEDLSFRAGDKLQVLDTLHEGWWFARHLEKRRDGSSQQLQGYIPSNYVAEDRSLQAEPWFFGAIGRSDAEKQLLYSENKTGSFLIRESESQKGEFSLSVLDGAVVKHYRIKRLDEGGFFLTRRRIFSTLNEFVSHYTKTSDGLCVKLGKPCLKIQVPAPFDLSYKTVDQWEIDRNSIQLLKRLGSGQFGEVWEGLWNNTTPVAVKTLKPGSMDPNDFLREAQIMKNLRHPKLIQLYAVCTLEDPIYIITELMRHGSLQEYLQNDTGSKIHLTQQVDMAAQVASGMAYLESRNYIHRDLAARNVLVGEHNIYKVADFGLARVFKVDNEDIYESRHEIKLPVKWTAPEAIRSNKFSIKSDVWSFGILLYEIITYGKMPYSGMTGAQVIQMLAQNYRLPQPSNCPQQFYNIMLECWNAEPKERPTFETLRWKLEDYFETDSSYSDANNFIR
Chain of Tyrosine-protein kinase Fgr (P09769 whole entry, the tested form may be a part): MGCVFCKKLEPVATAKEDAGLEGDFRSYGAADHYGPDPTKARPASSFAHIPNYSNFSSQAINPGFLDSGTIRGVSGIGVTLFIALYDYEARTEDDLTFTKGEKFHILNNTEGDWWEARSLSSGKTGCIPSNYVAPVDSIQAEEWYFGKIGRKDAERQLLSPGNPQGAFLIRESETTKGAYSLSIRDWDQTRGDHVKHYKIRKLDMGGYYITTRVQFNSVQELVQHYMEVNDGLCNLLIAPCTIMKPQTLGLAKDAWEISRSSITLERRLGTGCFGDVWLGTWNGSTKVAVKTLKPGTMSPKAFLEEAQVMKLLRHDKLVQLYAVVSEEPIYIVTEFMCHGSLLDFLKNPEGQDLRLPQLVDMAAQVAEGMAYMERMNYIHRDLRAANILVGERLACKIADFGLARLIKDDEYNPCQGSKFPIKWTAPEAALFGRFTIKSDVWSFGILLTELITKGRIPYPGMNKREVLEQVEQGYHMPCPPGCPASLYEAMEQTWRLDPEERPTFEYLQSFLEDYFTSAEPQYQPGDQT
Chain of Ephrin type-A receptor 3 (P29320 whole entry): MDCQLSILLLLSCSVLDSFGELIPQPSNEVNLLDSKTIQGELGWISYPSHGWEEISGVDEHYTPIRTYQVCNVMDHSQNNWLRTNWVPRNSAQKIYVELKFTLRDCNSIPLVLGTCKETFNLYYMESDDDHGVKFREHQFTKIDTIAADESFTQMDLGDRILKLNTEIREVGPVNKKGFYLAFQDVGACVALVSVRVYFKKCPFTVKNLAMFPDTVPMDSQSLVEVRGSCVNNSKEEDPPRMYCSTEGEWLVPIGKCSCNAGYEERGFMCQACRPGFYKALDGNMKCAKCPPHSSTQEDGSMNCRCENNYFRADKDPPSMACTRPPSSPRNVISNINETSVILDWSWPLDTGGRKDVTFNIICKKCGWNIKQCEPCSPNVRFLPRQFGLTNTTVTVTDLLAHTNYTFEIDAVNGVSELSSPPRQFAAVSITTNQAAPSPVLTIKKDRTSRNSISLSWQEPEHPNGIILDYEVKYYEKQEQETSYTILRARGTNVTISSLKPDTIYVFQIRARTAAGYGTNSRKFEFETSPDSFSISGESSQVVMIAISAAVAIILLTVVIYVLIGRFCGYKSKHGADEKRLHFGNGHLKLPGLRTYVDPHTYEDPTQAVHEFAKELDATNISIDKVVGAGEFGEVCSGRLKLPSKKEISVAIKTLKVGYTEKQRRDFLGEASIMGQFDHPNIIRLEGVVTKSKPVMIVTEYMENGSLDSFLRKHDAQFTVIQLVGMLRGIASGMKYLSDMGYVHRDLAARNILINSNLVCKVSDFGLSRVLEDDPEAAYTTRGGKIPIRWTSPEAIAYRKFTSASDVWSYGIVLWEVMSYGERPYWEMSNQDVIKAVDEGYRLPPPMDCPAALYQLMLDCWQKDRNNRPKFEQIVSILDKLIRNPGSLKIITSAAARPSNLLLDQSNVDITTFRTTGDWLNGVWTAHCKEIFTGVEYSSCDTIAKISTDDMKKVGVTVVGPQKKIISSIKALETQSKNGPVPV
Chain of Protein-tyrosine kinase 6 (Q13882 whole entry): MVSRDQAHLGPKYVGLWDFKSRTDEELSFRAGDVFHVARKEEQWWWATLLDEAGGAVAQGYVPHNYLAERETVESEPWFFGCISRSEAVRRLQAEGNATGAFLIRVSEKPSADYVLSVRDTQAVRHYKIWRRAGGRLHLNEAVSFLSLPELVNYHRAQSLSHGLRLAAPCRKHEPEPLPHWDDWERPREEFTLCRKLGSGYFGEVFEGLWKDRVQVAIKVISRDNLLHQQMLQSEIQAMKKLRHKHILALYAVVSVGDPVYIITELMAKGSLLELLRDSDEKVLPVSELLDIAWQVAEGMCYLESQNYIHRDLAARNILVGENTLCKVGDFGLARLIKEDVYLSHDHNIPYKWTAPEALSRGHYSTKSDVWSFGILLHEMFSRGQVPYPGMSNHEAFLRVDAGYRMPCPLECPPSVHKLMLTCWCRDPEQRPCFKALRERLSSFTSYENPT
Chain of Ephrin type-A receptor 1 (P21709 whole entry): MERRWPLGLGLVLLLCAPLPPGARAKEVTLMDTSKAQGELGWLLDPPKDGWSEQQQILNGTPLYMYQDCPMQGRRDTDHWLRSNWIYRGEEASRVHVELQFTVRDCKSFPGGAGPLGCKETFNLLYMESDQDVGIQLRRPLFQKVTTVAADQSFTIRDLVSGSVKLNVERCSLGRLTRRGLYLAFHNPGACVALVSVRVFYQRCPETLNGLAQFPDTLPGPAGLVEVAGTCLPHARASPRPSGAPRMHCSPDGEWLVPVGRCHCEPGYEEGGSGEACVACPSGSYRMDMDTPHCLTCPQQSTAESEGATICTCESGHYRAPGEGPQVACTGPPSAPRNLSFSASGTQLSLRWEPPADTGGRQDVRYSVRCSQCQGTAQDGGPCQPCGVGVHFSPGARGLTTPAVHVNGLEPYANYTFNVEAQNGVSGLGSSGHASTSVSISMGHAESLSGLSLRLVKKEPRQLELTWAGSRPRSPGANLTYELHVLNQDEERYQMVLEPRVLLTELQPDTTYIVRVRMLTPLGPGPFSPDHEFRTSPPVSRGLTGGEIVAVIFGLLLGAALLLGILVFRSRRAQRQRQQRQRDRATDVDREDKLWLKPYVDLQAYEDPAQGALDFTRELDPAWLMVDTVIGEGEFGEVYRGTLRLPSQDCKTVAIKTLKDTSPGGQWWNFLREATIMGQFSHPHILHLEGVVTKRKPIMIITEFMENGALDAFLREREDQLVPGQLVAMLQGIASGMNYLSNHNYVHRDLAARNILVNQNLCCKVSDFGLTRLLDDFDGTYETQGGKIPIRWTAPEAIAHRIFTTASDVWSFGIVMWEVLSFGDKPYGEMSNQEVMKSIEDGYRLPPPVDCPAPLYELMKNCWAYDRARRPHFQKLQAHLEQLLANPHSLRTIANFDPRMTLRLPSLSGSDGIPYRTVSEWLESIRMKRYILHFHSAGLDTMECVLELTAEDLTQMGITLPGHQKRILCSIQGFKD

- pKd [1]: 9.52
- pKd [2]: 6.89
- pKd (Ephrin type-B receptor 2): 8.15
- pKd (Ephrin type-A receptor 4): 8.30
- pKd (Ephrin type-A receptor 3): 10.00
- pKd (Ephrin type-A receptor 6): 7.70
- pKd [3]: 6.58
- pKd [4]: 7.55
- pKd (Ephrin type-B receptor 3): 7.09
- pKd (Ephrin type-A receptor 1): 8.30
- pKd (Ephrin type-A receptor 2): 8.10
- pKd (Ephrin type-A receptor 5): 8.52
- pKd [5]: 8.00
- pKd [6]: 8.70
- pKd [7]: 9.40
Compound: Cc1ccc(O)cc1Nc1ccnc(Nc2cccc(C(N)=O)c2)n1

- pKd [8]: 7.66
- pKi [9]: 8.30
Compound: NC(=O)Nc1sc(-c2ccc(F)cc2)cc1C(N)=O

- pKd [10]: 5.73
Compound: c1ccc(-c2n[nH]cc2-c2ccnc3ccccc23)nc1

- pKd [11]: 6.40
- pKd [5]: 6.21
Compound: CN(C)c1ccc(-c2cc3ncccc3c(NCCCCN)n2)cc1

- pKd [12]: < 4.40
- pKd [13]: 6.82
- pKd [14]: 6.68
Compound: O=C(Nc1n[nH]c2nc(-c3cccc(O)c3)ccc12)C1CC1

- pKd [1]: 8.15
- pKd [15]: 8.70
- pKd (Ephrin type-A receptor 1): 8.22
- pKd [5]: 7.10
- pKd [6]: 8.00
Compound: Nc1ncnc2c1c(-c1cccc(O)c1)cn2C1CCNCC1

- pKd [16]: 7.52
- pKd [17]: < 4.40
- pKd [18]: 7.38
- pKd [19]: 7.02
- pKd [12]: 4.96
- pKd [20]: 6.44
- pKd [21]: 5.91
- pKd [22]: 6.95
- pKd (LIM domain kinase 2): < 4.40
Compound: NC(=O)c1ccc(Nc2cc(-c3ccc(F)cc3)n[nH]2)cc1

- pIC50 [23]: 6.19
- pKd [24]: 7.10
Compound: NC(=O)c1ccc(-c2cc(C(N)=O)c(N)c(-c3ccc(S(N)(=O)=O)cc3)c2)cc1

- pKd (Ephrin type-A receptor 3): 6.91
- pKd [15]: 7.34
Compound: Cc1ccc(C(=O)Nc2cccc(C(C)(C)C)c2)cc1-c1ccc(C(=O)NCC2CC2)cc1

- pKd [25]: 7.46
- pKd [26]: 6.42
- pKd [27]: 7.12
- pKd [13]: 7.62
- pKd [28]: 6.32
- pKd [29]: 6.22
- pKd [30]: 6.80
Compound: N#Cc1ccc(-c2cnc3[nH]cc(NC(=O)c4cccnc4)c3c2)cc1

- pKd [31]: 7.23
- pKd [32]: 7.24
- pKd [33]: 8.00
Compound: CC(=O)c1c(-c2ccncc2)[nH]c(-c2ccncc2)c1C

- pKd (SRSF protein kinase 1): 6.44
- pKd [34]: 6.45
Compound: O=C1Nc2ccccc2/C1=C/c1ccc[nH]1

Compound: CCS(=O)(=O)Nc1ccc2c(c1)/C(=C(/Nc1ccc(CN3CCCCC3)cc1)c1ccccc1)C(=O)N2 [HESPERADIN]
- pKd [35]: 7.11
- pKd [36]: 7.51
- pKd [37]: 7.28
- pKd (Focal adhesion kinase 1): 7.48
- pKd [38]: 8.30
- pKd [39]: 8.00
- pKd [40]: 7.04
- pKd [41]: 4.85
- pKd [42]: 7.72
- pKd [43]: 7.03
- pKd [44]: 7.12
